This is a sample that favours compounds with a hit; in the whole collection about 1.7% have one here.
HNF4A DNA FP: change in binding of human HNF4A to DNA, primary screen, biochemical, fluorescence polarization, FITC-DNA; activity change, % at 10 µM; 360,000 compounds, 0.3% hits; 1 h; Hepatocyte nuclear factor 4-alpha (Homo sapiens), P41235; in the data active = activity change above about 30%, passing the limit was not always enough
IDE inh: human IDE inhibitors in live cells, primary screen, fluorescence polarization, HEK cells, FAbetaB substrate | inhibition, % at 5.59 µM | Insulin-degrading enzyme (Homo sapiens), P14735 | 320,000 compounds, 0.41% hits | FAbetaB cleavage | AID 434962, 2010;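 active = percent inhibition above the average of all tested compounds plus 3 SD, set per screening campaign, cut at about 16% in these data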;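 also: IDE supplied by intact live HEK cells; FP after avidin binding of uncleaved biotin substrate so inhibition keeps polarization high; 0% = DMSO wells and 100% = 60 µM reference IDE inhibitor Ii1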
TPT1 inhibitor: Candida albicans TPT1 enzyme inhibitors, primary screen, biochemical, fluorescence polarization; tRNA 2'-phosphotransferase TPT1 (Candida albicans SC5314); recombinant caTPT1, FP RNA substrate dephosphorylation; inhibition, % at 5 µM; 300,000 compounds, 0.81% hits; AID 1962, 2009;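 active = inhibition above the mean of all tested compounds plus 3 SD, set per screening campaign, cut at about 24% in these data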;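 also: plate controls were DMSO alone for no effect and ferristatin control at 100 nM for full effect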
Rpn11 block: Rpn11 (PSMD14) deubiquitinase inhibitors, primary screen, biochemical, fluorescence polarization, uHTS; human 26S proteasome, Ub4-pepOG fluorescence polarization; 20S core pre-blocked with epoxomicin; inhibition, % at 20 µM; 360,000 compounds, 0.59% hits; AID 588493, 2011;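 active = inhibition at 20 µM, scaled to each plate's controls, above about 33%, limit read from the data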
Target sequence (O00487 whole entry, looked up): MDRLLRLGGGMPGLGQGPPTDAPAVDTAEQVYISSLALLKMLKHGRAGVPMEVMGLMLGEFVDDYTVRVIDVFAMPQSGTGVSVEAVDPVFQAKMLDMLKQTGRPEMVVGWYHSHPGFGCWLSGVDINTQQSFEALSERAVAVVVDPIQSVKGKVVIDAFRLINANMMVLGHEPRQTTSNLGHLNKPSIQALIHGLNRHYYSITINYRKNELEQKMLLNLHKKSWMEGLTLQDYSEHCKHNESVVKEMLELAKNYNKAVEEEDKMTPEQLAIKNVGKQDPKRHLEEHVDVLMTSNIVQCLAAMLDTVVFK
IDE act: human IDE activators in live cells, primary screen, fluorescence polarization, HEK cells, FAbeta-B substrate; FAbeta-B cleavage; 0% vehicle, 100% cell-free pure enzyme wells; activation, % at 5.96 µM; 340,000 compounds, 0.073% hits;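 active = activation above the mean of all tested compounds plus 3 SD, set per screening campaign, cut at about 17% in these data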
CSN inh: inhibitors of CSN-mediated cullin deneddylation, primary screen, biochemical, fluorescence polarization, uHTS | COP9 signalosome complex subunit 5 (Homo sapiens), Q92905 | Purified CSN, SCF-Nedd8-OG deneddylation | inhibition, % at 12.5 µM | 360,000 compounds, 0.38% hits | AID 651999, 2013;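 active = pattern-corrected inhibition above about 35%, with an unprinted fluorescence ratio check between 0.5 and 1.5, limit read from the data, passing the limit was not always enough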;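 also: 0% = enzyme with substrate and 100% = substrate without enzyme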
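Test system: purified human Csn5 enzyme expressed in HEK293T cells. Amount: 0.24 nM enzyme. Reagent: SCFSkp2-Nedd8OG substrate at 10 nM final. Schedule: 90 min incubation of compound, enzyme and substrate at room temperature. Detection: fluorescence polarization. Read-out: % inhibition of substrate cleavage by Csn5.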
An asterisk follows results filed as active; i = inactive; . = not tested or not shown; + = active, no number.

SMILES	HNF4A DNA FP	IDE inh	TPT1 inhibitor	Rpn11 block	IDE act	CSN inh
Cc1nnc(NCc2ccccc2)c2ccccc12	1	4	-5	0	1	3
CCOc1ccc(N(CC(=O)NCCc2ccccc2)C(=O)CCC(=O)Nc2nccs2)cc1	-1	1	-2	4	6	1
O=c1[nH][nH]c2c1[C@H](c1ccc(F)cc1)O[C@H](CCc1ccccc1)C2	-1	.	.	.	.	-3
CC(C)CC(N)c1csc(Nc2cc(Oc3ccccc3)ncn2)n1 (stereo not given)	4	.	.	-4	.	1
Cc1ccccc1NC(=O)CSc1ccsc1[N+](=O)[O-]	-36	1	3	-12	3	35*
CCOC(=O)C1=C(C)NC(C)=C(C(=O)OCC)C1c1ccc(O)cc1	-3	-7	-2	-7	-1	-1
COC(=O)c1c(C)[nH]c(O)c1C=Nc1ccc(C(C)C)cc1	3	4	9	36	2	53*
CCOC(=O)c1ccc(N/C=C/C(=O)c2ccc(OC)c(OC)c2)cc1	-2	-2	1	2	6	101*
Cc1ccc2nc(N(CCCN(C)C)C(=O)COc3ccc(Cl)cc3)sc2c1	5	0	-2	4	22*	2
COc1ccccc1NC(=O)c1ccc(N)cc1	2	2	-5	-6	0	9
O=C(NCCSc1ccc(Br)cc1)c1ccc2nc[nH]c2c1	-2	2	2	2	20*	3
Cc1cccc2sc(N(CCCN(C)C)C(=O)COc3ccc(Cl)cc3)nc12	1	6	-3	-13	16	4
Cc1cc(/C=C(/C#N)c2nc3ccccc3[nH]2)c(C)n1-c1cc(C(=O)O)cc(C(=O)O)c1	-33	.	.	20	-2	21
Cc1cc(N)ccc1N1CCCC1	12	2	-4	90*	15	16
Cc1sc2ncnc(SCC(=O)NCC(C)C)c2c1C	0	-5	-3	-2	7	1
COc1ccc(/C(C)=N/NC(=O)c2nnn(-c3nonc3N)c2-c2cccs2)cc1	2	2	-1	0	-2	-1
OCCNc1nc(Nc2cc(Cl)ccc2OC2CCCC2)nc(N2CCCC2)n1	7	6	0	2	5	-3
O=C(CN1C(=O)COc2ccccc21)NC1CCCC1	-2	6	-2	2	-1	5
COc1ccc(NC2CC(=O)N(c3cc([N+](=O)[O-])ccc3C)C2=O)cc1 (stereo not given)	0	4	-2	5	6	-2
COc1cccc(/C=C2/NC(=O)N(CC(=O)Nc3ccc(C)cc3)C2=O)c1OCc1cccc(C(=O)O)c1	-6	2	-4	2	1	37*
CC(=O)Oc1ccc(C(=O)Nc2cccc(C(=O)c3cccc(NC(=O)c4ccc(OC(C)=O)cc4)c3)c2)cc1	12	1	0	23	5	108*
CC1=CN2C(=N)/C(=C/c3ccco3)C(=O)N=C2S1	1	4	1	-3	-4	-2
CCCN(c1ccccc1F)S(=O)(=O)c1c[nH]c(C(=O)OC)c1	1	5	1	-8	0	1
Cc1nc2c(OCCC3CCCCC3)cccn2c1N(C)C(=O)CCC1CCCC1	1	.	.	10	.	4
CC(C)n1c(O)c(N=Nc2ccc(Cl)nn2)c2ccccc21	33	-4	4	.	0	44*
SMILES	HNF4A DNA FP	IDE inh	TPT1 inhibitor	Rpn11 block	IDE act	CSN inh
Cc1cccc(C)c1NC(=O)C(c1ccnc2ccccc12)n1c(=O)c(-c2ccco2)nc2ccccc21 (stereo not given)	44*	.	.	.	.	21
O=C(O)c1cc(-c2ccc(/C=c3\sc4nc5ccc(Br)cc5n4c3=O)o2)ccc1Cl	.	1	71*	.	.	.
O=C(NN=Cc1ccc(O)cc1)c1ccccc1NS(=O)(=O)c1cccs1	3	3	.	3	2	-4
O=C(/C=C/c1ccc([N+](=O)[O-])cc1)N1CCN(S(=O)(=O)c2ccccc2)CC1	3	-1	.	-3	-4	47*
O=C(CSc1n[nH]c(-c2ccccc2F)n1)NCC(=O)Nc1ccc(F)c(F)c1F	2	-1	-1	1	6	-2
CC(C)C(=O)N1CCCC1(C)C(=O)N(C)Cc1cccc2ccccc12 (stereo not given)	1	.	.	2	.	3
COc1ccc(C(=O)N2CCCC(CNC(=O)c3ccccc3Cl)C2)o1 (stereo not given)	-1	5	-5	-5	6	-4
CCOC(=O)c1c(NC(=O)COC(=O)CCOc2ccc(OCC)cc2)sc(C(=O)N(C)C)c1C	-1	5	-1	-1	-5	121*
CCOc1ccc(-c2cn(-c3ccc(OC)cc3)c(SC)n2)cc1	-5	17*	1	-2	-1	0
CCOC(=O)c1cnn(C)c1NC(=O)c1ccc([N+](=O)[O-])cc1	-1	1	-1	4	1	2
O=C(Nc1cccnc1)c1cc2c(ccc3ccccc32)o1	3	10	1	62*	2	31
COC(=O)C1=C(C)N(Cc2ccccc2)C(=NCc2ccccc2)N[C@H]1c1cccc(C(F)(F)F)c1	9	6	.	3	22*	2
CCC(C)C(CO)NCCCn1cnc2c(OCc3ccccc3)ncnc21 (stereo not given)	-1	.	.	-4	.	3
COc1ccc(NC(=O)NS(=O)(=O)c2ccc(C)cc2)cn1	-69	.	.	-147	30*	-72
O=C(Nc1ccc(OCC(=O)N2CCOCC2)cc1)c1cncc(Br)c1	0	8	0	-8	-1	80*
CC1=C(C(=O)OCc2ccccc2)C(c2ccc(Br)cc2)NC(=O)N1CCCC(=O)O (stereo not given)	.	-8	2	.	.	.
N#Cc1cc(C(=O)c2cc(F)ccc2O)cn(Cc2ccccc2)c1=O	0	12	0	-3	-5	4
COC(=O)C1=NN(c2ccc(C)cc2)C2C(=O)N(c3ccccc3OC)C(=O)C12 (stereo not given)	7	1	0	-2	1	-3
O=C(c1ccc(-c2ccccc2)cc1)N1CCN(c2ccc3c(c2)C2CC3CCN2C(=O)OCc2ccccc2)CC1 (stereo not given)	-6	.	.	-1	.	113*
O=C(c1cc([N+](=O)[O-])ccc1N1CCOCC1)N1CCN(c2ccc([N+](=O)[O-])cc2)CC1	-1	-15	-2	-10	30*	-3

Source: PubChem BioAssay (several laboratories)
